Data: ChEMBL document CHEMBL1139837, “Synthesis and transfection efficiencies of new lipophilic polyamines” (J Med Chem, 2007)
Active and inactive are the calls of the source.

Key:
CHO [1] = assay: Survival of CHO cells after 48 hrs upto 6.4 uM; type: functional, Cricetulus griseus
How it was run: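 CHO cells grown at 37 °C, 5% CO2, in RPMI with 10% fetal calf serum, 2 mM glutamine, penicillin/streptomycin and 2 mM aminoguanidine. Viability was checked by trypan blue before each run. Cells were plated at 2e3 cells/mL in 96-well plates and dosed after overnight incubation. DMSO was kept below 40 µM. Growth after 48 h was read as MTT formazan absorbance at 540 nm.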

CHO-K1 [2] = assay: Increase in uptake of DNA in CHOK1 cells after 4 hrs at 5 ug/mL; type: functional, cell-based; details: Cricetulus griseus
How it was run: (§1)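 Confluent CHO-K1 cells, rinsed, were incubated 4 h at 37 °C in serum-free F12K with 1 µg/mL Alexa Fluor-488-labeled DNA complexed with cationic lipid at 0.5, 2.5 or 5 µg/mL. Cells were washed with PBS, trypsinized, washed with ice-cold PBS/1% BSA to remove surface signal, then assayed by flow cytometry for internalized fluorescence. Gated percent positive cells were set against DNA-only cells; mean ± SD.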

CHO-K1 [3] = assay: Increase in uptake of DNA in CHOK1 cells after 4 hrs; type: functional, cell-based; details: Cricetulus griseus; how it was run: as §1
CHO-K1 [4] = assay: Transfection efficiency in eGFP encoding DNA transfected CHOK1 cells after 24 hrs at 5 ug/mL; type: functional, Cricetulus griseus
How it was run: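 Subconfluent (~50%) CHO-K1 cells were exposed 4 h at 37 °C in F12K to 1 µg/mL eGFP plasmid complexed with lipid (0.5, 2.5 or 5 µg/mL). Medium was then replaced with growth medium for 24 h. Trypsinized cells were scored by FACS. The gate was set above the no-plasmid/no-lipid threshold (5.5), giving % GFP-positive cells; mean ± SD.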

[5] = Inhibition of [14C]spermine uptake into polyamine transporter in CHOK1 cells; type: cell-based; details: Cricetulus griseus, CHO-K1
How it was run: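 Subconfluent CHO-K1 cells were rinsed three times in F12K and dosed with varying compound concentrations. They were incubated 20 min with 1 µM [14C]spermine (31 Ci/mol) in serum-free medium, rinsed (including 1 mM spermine washes), and lysed in 0.5 M NaOH for 1 h at 37 °C. Lysates were neutralized and scintillation-counted to give an IC50.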

CHO [6] = assay: Cytotoxicity against CHO cells after 24 hrs at 0.5 uM; type: cell-based, Cricetulus griseus; details: chinese hamster

SMILES | Survival (CHO [1]) | Activity (CHO-K1 [2]) | Activity (CHO-K1 [3]) | Activity (CHO-K1 [4]) [%] | IC50 [5] [µM] | Activity (CHO [6]) [%]
CCCCCCCC/C=C/CCCCCCCCOc1ccc(CNCCCCNCCCCN)cc1OCCCCCCCC/C=C/CCCCCCCC | >=90% | Active | Dose-dependent effect | 49 |  | 
CCCCCCCC/C=C/CCCCCCCCOc1ccc(CNCCCCCCCCN)cc1OCCCCCCCC/C=C/CCCCCCCC | >=90% |  | Dose-dependent effect | 23 |  | 
CCCCCCCC/C=C/CCCCCCCCOc1ccc(CNCCCCN)cc1OCCCCCCCC/C=C/CCCCCCCC | >=90% | Active | Dose-dependent effect | 38 |  | 
CCCCCCCC/C=C/CCCCCCCCOc1ccc(C(=O)NCCCCNCCCCN)cc1OCCCCCCCC/C=C/CCCCCCCC | >=90% |  | Dose-dependent effect | 40 |  | 
CCCCCCCC/C=C/CCCCCCCCOc1ccc(CNCCOCCOCCN)cc1OCCCCCCCC/C=C/CCCCCCCC | >=90% |  | Dose-dependent effect | 25 |  | 
CCCCCCCC/C=C/CCCCCCCCOc1ccc(CNCCCCNCCCCNCCCCN)cc1OCCCCCCCC/C=C/CCCCCCCC | >=90% | Active | Dose-dependent effect | 67 | 10 | 
CCCCCCCC/C=C/CCCCCCCCOc1ccc(C(=O)NCCCCNCCCCNCCCCN)cc1OCCCCCCCC/C=C/CCCCCCCC |  |  | Dose-dependent effect |  |  | 95
